Laboratory results as given in ChEMBL document CHEMBL1125479, “Methoxytetrahydropyrans. A new series of selective and orally potent 5-lipoxygenase inhibitors” (J Med Chem, 1992).
Several values for one entry are separate records, joined by “and”; a condition that tells them apart may be missing. Equal entries are not always repeated.

Legend:
[1] = molecular target: T1, Polyunsaturated fatty acid 5-lipoxygenase (Homo sapiens, UniProt P09917); assay: In vitro inhibition of leukotriene B4 synthesis in human whole blood by inhibiting 5-lipoxygenase; format: tissue-based
T1 sequence (P09917 whole entry): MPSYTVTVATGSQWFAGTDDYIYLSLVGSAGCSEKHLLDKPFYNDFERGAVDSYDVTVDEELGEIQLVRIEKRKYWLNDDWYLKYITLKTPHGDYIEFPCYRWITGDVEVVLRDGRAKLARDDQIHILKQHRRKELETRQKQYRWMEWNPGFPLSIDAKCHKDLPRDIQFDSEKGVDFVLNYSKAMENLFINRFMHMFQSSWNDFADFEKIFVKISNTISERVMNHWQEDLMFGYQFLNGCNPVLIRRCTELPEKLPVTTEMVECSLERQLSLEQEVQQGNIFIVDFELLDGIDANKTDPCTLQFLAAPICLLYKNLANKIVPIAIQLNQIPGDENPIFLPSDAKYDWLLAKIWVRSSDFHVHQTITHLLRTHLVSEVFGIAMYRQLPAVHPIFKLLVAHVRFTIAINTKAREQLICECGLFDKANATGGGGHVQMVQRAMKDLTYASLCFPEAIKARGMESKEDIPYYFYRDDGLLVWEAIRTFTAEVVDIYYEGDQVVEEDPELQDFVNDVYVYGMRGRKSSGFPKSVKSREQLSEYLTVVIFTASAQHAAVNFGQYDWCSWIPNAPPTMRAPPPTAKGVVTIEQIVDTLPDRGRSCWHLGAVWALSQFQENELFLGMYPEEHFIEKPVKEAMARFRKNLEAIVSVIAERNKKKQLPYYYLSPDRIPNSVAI
In short: (§1)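 Heparinized human whole blood preincubated with compound, then stimulated with calcium ionophore A23187; LTB4 (5-LPO product) and TxB2 (cyclooxygenase product) generation measured.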

[2] = test system: Rattus norvegicus; assay: Ex vivo potency in for eicosanoid generation in inflammatory exudate of rat 3 hr after peroral administration; format: functional; conditions: po
In short: (§2)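 Male Alderley Park rats (130-150 g) given a subcutaneous air pouch (20 mL sterile air under halothane, reinflated with 10 mL 3 days later). After a further 3 days, oral dosing (DMSO solution in 0.5% HPMC/0.1% polysorbate 80, 1 mL/kg) or vehicle, then 1 mL of 1% zymosan in saline into the pouch.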

[3] = Logarithm of partition coefficient was determined; format: physicochemical; conditions: octanol/water
[4] = Aqueous solubility was determined; format: physicochemical; conditions: buffer
[5] = In vitro inhibition of thromboxane B2 in human whole blood Value; format: tissue-based; in short: as §1
[6] = test system: Rattus norvegicus; assay: Ex vivo potency in rat blood for eicosanoid generation 1 hr after peroral administration; format: functional; conditions: po
In short: (§3)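 Rats dosed orally (1 mL/kg) with compound dissolved in DMSO and suspended in 0.5% (hydroxypropyl)methylcellulose with 0.1% polysorbate 80; controls got vehicle.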

[7] = species on record: Homo sapiens; assay: In vitro inhibition of leukotriene B4 in human whole blood; format: functional; in short: as §1
[8] = test system: Rattus norvegicus; assay: Ex vivo potency in rat blood for eicosanoid generation 3 hr after peroral administration; format: functional; conditions: po; in short: as §3
[9] = molecular target: T1, Polyunsaturated fatty acid 5-lipoxygenase; assay: In vitro inhibition of leukotriene B4 synthesis in human whole blood by inhibiting 5-LPO (5-lipoxygenase); format: tissue-based; in short: as §1
[10] = test system: Rattus norvegicus; assay: Ex vivo potency against rat blood after 1 hr peroral administration; format: functional; conditions: po, 3 h, in the assay text read “after 3 hr” for “after 1 hr”; in short: as §3
[11] = test system: Rattus norvegicus; assay: Compound was tested for the generation of eicosanoid in inflammatory exudate after 3 hr peroral administration; format: functional; conditions: po; in short: as §2
[12] = species on record: Mus musculus; assay: In vitro inhibitory activity against leukotriene synthesis in mouse macrophages; format: functional
[13] = test system: Rattus norvegicus; assay: Ex vivo potency against rat blood after 3 hr peroral administration; format: functional; conditions: po; in short: as §3

IC50 [1] | Structure (SMILES) | ED50 [2] | other results
19000 nM | COC1(c2ccc(OCc3ccc4ccccc4c3)cc2)CCOCC1 | – | –
40000 nM | COC1(c2cc(OCc3ccc4ccccc4c3)ccc2C)CCOCC1 | – | –
200 nM | COC1(c2cc(F)cc(OCc3ccc4c(=O)n(C)ccc4c3)c2)CCOCC1 | > 1.5 mg/kg | –
50 nM | COC1(c2cc(F)cc(OCc3ccc4c(c3)ncc(=O)n4C)c2)CCOCC1 | 1.5 mg/kg | delta Log P [3]: -2.3; Delta logS [4]: 1.8
80 nM | COC1(c2cc(F)cc(OCc3ccc4c(c3)C(C)(C)C(=O)N4C)c2)CCOCC1 | > 1.5 mg/kg | –
– | CC(c1cc2ccccc2s1)N(O)C(N)=O (stereo not given) [ZILEUTON] | 3 mg/kg | IC50 [5]: 40000 nM
10600 nM | COC1(c2cccc(OCc3ccc4ccccc4c3)c2)CCS(=O)(=O)CC1 | – | –
– | COC1(c2cc(F)cc(OCc3ccc4nccnc4c3)c2)CCOCC1 | 30 mg/kg | delta Log P [3]: -1.8; Delta logS [4]: 1.8; ED50 [6]: 30 mg/kg
400 nM | COC1(c2cccc(OCc3ccc4ccccc4c3)c2)CCSCC1 | – | IC50 [7]: 400 nM
1700 nM | COC1(c2cccc(OCc3ccc4ccccc4c3)c2)CCCOC1 (stereo not given) | – | IC50 [7]: 2800 nM
200 nM | COC1(c2cc(F)cc(OCc3ccc4ncncc4c3)c2)CCOCC1 | – | delta Log P [3]: -2.1; Delta logS [4]: 1.5; ED50 [6]: > 100 mg/kg
1300 nM | COC1(c2cccc(OCc3cccc4c3ccc(=O)n4C)c2)CCOCC1 | – | ED50 [8]: > 3 mg/kg
700 nM | COC1(c2cccc(OCc3ccc4ccccc4c3)c2)CCOC1 (stereo not given) | – | –
– | CC(C)c1ccc2c(c1)c(SC(C)(C)C)c(CC(C)(C)C(=O)[O-])n2Cc1ccc(Cl)cc1.[Na+] | – | IC50 [9]: 1100 nM; ED50 [10]: 3 mg/kg; ED50 [11]: 2 mg/kg
200 nM | COC1(c2cc(F)cc(OCc3ccc4c(c3)oc(=O)n4C)c2)CCOCC1 | > 1.5 mg/kg | –
2600 nM | COC1(c2cccc(OCc3ccc4ccccc4c3)c2)CCCCC1 | – | –
600 nM | COC1(c2cccc(OCc3ccc4ccccc4c3)c2C)CCOCC1 | – | –
70 nM | COC1(c2cccc(OCC#Cc3ccccc3)c2)CCOCC1 | – | –
– | CCOC(C)=O.COC1(c2cc(F)cc(OCc3cc4ccccc4nc3O)c2)CCOCC1 | – | ED50 [6]: > 100 mg/kg
70 nM | COC1(c2cccc(OCc3ccc4ccccc4c3)c2)CCOCC1 | 10 mg/kg | ED50 [8]: 10 mg/kg; IC50 [12]: 0.5 nM; ED50 [6]: 5 mg/kg

IC50 [1] | Structure (SMILES) | ED50 [2] | other results
80 nM | COC1(c2cc(F)cc(OCc3ccc4c(c3)n(C)c(=O)n4C)c2)CCOCC1 | 1.5 mg/kg | delta Log P [3]: -1.7; Delta logS [4]: 1
– | COC1(c2cccc(OCc3ccc4c(ccc(=O)n4C)c3)c2)CCOCC1 | 3 mg/kg | delta Log P [3]: -2; ED50 [8]: 1.5 mg/kg; Delta logS [4]: 1.8
4200 nM | COC1(c2cccc(OCc3ccc4ccccc4c3)c2)CC[S+]([O-])CC1 (stereo not given) | – | –
400 nM | COC1(c2cc(F)cc(OCc3cc4ccccc4n(C)c3=O)c2)CCOCC1 | > 1.5 mg/kg | –
– | COC1(c2cc(F)cc(OCc3ccc4oc(=O)ccc4c3)c2)CCOCC1 | – | IC50 [9]: 300 nM; ED50 [13]: > 3 mg/kg
500 nM | COC(C)(c1cccc(OCc2ccc3ccccc3c2)c1)c1nccs1 (stereo not given) | – | –
– | COC(C)(c1nccs1)c1cccc(OCc2ccc3ccccc3c2)c1C (stereo not given) | – | IC50 [7]: 1000 nM
900 nM and 1000 nM | CCC(OC)(c1cccc(OCC#Cc2ccccc2)c1)c1nccs1 (stereo not given) | – | –
40000 nM | CCC(OC)(c1ccc(OCc2ccc3ccccc3c2)cc1)c1nccs1 (stereo not given) | – | –
600 nM | COC1(c2cc(F)cc(OCc3ccc4nc(O)ccc4c3)c2)CCOCC1 | – | ED50 [8]: > 3 mg/kg
3400 nM | COC1(c2cccc(OCc3ccc4ccccc4c3)c2)CCC(=O)CC1 | – | –
400 nM | COC1(c2cccc(OCC#Cc3ccccn3)c2)CCOCC1 | – | ED50 [6]: 100 mg/kg
200 nM | COC1(c2cccc(OCc3ccc4ccccc4c3)c2)CCCOCC1 (stereo not given) | – | –
> 40000 nM | COC1(c2cccc(OCc3ccc4ccccc4c3)c2)CCN(C)CC1 | – | –
20 nM | COC1(c2cc(F)cc(OCc3ccc4c(ccc(=O)n4C)c3)c2)CCOCC1 [ZD-2138] | 0.3 mg/kg | delta Log P [3]: -1.7; ED50 [8]: 0.9 mg/kg; Delta logS [4]: 0.9; ED50 [6]: 1 mg/kg; IC50 [5]: > 500000 nM
200 nM | COC1(c2cccc(OCc3ccc4ccc(=O)n(C)c4c3)c2)CCOCC1 | – | ED50 [8]: > 3 mg/kg
200 nM | CCOC(C)=O.COC1(c2cc(F)cc(OCc3ncc4ccccc4n3)c2)CCOCC1 | – | delta Log P [3]: -1.9; Delta logS [4]: 1.9; ED50 [6]: > 10 mg/kg
2500 nM | COC1(c2cccc(OCc3ccc4ccccc4c3)c2)CCCCOC1 (stereo not given) | – | –
40 nM | COC1(c2cc(F)cc(OCc3ccc4c(c3)sc(=O)n4C)c2)CCOCC1 | 1.5 mg/kg | delta Log P [3]: -1.2; Delta logS [4]: 0.8
2500 nM | COC1(c2cccc(OCc3ccc4ccccc4c3)c2)COC1 | – | –
